Most compounds without a hit are left out; they make up all but 1.4% or so of the library.
DDE Tn7 FP inh: DD(E)-Tn7 binding inhibition, primary FP screen. P02675. FP displacement of FITC-Tn7 peptide from fibrin DD(E); 0% = median of compound wells per plate. inhibition, % at 8.3 µM. actives 0.13% (n = 370,000);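 active means inhibition above the mean of compounds falling within the control limits plus 3 SD of them, cut at about 14% in these data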
Target sequence (P02675 whole entry, looked up): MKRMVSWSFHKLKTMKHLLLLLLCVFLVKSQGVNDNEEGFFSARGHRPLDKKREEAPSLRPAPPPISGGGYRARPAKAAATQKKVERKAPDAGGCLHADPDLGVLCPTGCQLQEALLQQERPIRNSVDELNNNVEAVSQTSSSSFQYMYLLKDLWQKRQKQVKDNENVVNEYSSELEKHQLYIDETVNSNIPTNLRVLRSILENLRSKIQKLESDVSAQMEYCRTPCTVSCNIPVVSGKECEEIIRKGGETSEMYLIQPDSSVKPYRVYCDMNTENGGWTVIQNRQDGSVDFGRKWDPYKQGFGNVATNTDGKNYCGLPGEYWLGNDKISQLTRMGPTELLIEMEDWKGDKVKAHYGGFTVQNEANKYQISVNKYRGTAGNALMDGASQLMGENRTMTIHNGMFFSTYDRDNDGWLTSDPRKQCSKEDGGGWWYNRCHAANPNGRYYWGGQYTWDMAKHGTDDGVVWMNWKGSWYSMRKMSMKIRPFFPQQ
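Assay system: human fibrin DD(E). Input: DD(E) 2 µM final. Medium: Tris buffer with calcium and detergent, pH 7.8. Compound dosing: single point at 8.3 µM. Timing: 10 min plus 3 h, room temperature. Technique: fluorescence polarization of the labelled Tn7 tracer. Read-out: percent inhibition. Replicates: singlicate testing.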
Tn6 DDE FP: disrupts Tn6 cyclic peptide binding to fibrin D-Dimer-E complex | P02675 | Fibrin DD(E) TRITC-Tn6 fluorescence polarization displacement | inhibition, % at 8.3 µM | actives 0.21% (n = 370,000);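 active means inhibition above a per-campaign cutoff: mean of compounds within control limits plus 3 SD, cut at about 15% in these data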
cardiac RTF act: increases calcium sensitivity of human cardiac regulated thin filaments | IANBD-labeled TnC RTF fluorescence at EC20 calcium; 0% EC20 calcium, 100% full calcium | AID 493008 | actives 0.24% (n = 340,000) | P19429+P45379 | activation, % at 7.2 µM;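 active means activation above the mean over all tested compounds plus 3 SD, cut at about 30% in these data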;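 further: rise in fluorescence read as greater calcium sensitivity of cardiac thin filaments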
Cardiac RTF inh: cardiac RTF calcium desensitization; P19429+P45379; IANBD-labeled cardiac RTF, Ca2+ fluorescence; inhibition, % at 7.15 µM; actives 0.12% (n = 340,000); AID 493244;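 active means inhibition above the mean inhibition of all tested compounds plus 3 SD, cut at about 17% in these data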;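 further: assay run at fixed EC70 calcium of 1.6 mM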
CRFR2-BP antag: antagonists of CRF-binding protein/CRF-R2 receptor complex; inhibition, % at 11.8 µM; actives 0.59% (n = 350,000); HEK293 CRF-R2/CRF-BP, CRF-induced calcium fluorescence;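 active means inhibition of the ligand-induced calcium signal above about 50% at the single tested concentration, limit read from the data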
CRFBP-R2 agonist: agonists of human CRF-binding protein/CRF-R2 receptor complex; HEK293 CRF-R2/CRF-BP, calcium dye fluorescence (FLIPR); percent of saturating CRF peptide response; activation, % at 13.2 µM; actives 0.46% (n = 350,000);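 active means activation of at least 50%, plus an integration ratio under a set limit after plate pattern correction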
Large screens that a line does not name were inactive.

Cc1ccc(S(=O)(=O)NN=Cc2c(O)ccc3ccccc23)cc1	CRFR2-BP antag 56 (no result: cardiac RTF act, Cardiac RTF inh)
O=C(Nc1ccccc1Cc1ccccc1)c1ccccc1NS(=O)(=O)c1ccc(Cl)s1	CRFR2-BP antag 104.8
Nc1nnc(CCCCCCCCCCc2nnc(N)s2)s1	none
CC1(C)CC(=O)C2=C(C1)OC1=C(C(=O)CC(C)(C)C1)C2c1cc([N+](=O)[O-])cc([N+](=O)[O-])c1O	none
COc1ccc(-c2nn(-c3ccccc3)cc2/C=C2/SC(=S)N(CCC(=O)O)C2=O)c(C)c1	CRFR2-BP antag 52.0
O=[N+]([O-])c1cc(/C=N\O)ccc1Oc1ccc(F)cc1	CRFR2-BP antag 78.9
C=CCN1[C@H](CO)[C@H](c2ccc(Br)cc2)[C@@H]1C#N	none (no result: cardiac RTF act, Cardiac RTF inh, CRFR2-BP antag, CRFBP-R2 agonist)
CC(C)NC(=S)N/N=C/c1ccccc1[N+](=O)[O-]	none
CN(C)S(=O)(=O)c1ccc(Cl)c(NC(=O)CNC2(C)CCS(=O)(=O)C2)c1 (stereo not given)	CRFR2-BP antag 113.3
CC(=O)N1CCc2c(sc(NC(=O)c3ccc([N+](=O)[O-])o3)c2C#N)C1	none
CCn1cc(C(=O)OCC(=O)c2cc(C)n(-c3ccccc3)c2C)c(=O)c2ccc(C)nc21	none
CCCN(C(=O)CSc1n[nH]c(-c2ccc(OC)cc2)n1)c1c(N)n(Cc2ccccc2)c(=O)[nH]c1=O	CRFR2-BP antag 59.2
O=C(NCc1cccc(Cl)c1)c1cccc(S(=O)(=O)N2CCCC2)c1	CRFBP-R2 agonist 86.9
N#C/C(=C/c1ccc(N2CCCCCC2)o1)c1ccc(Cl)cc1	cardiac RTF act 35.8 (no result: DDE Tn7 FP inh, Tn6 DDE FP)
CCOc1ccc(/C=C(\C#N)C(=O)NC2CC2)c(OCC)c1	CRFR2-BP antag 80.4
O=C(NCc1ccc(F)c(F)c1)C1CCC(=O)N(CC2CCCCC2)C1 (stereo not given)	none
O=C(NCN1CCCCC1)c1cnccn1	CRFR2-BP antag 50.8
COc1ccccc1N1CCN(CC(=O)Nc2c(C)n[nH]c2C)CC1	CRFR2-BP antag 67.6
Cc1ccc(NS(=O)(=O)c2ccc(Cl)s2)nc1	none
O=C(N/N=C/c1ccc(Cl)cc1Cl)c1ccncc1	none
Cc1[nH]n(C(N)=S)c(=O)c1N=Nc1cc(-c2ccc(Br)cc2)[nH]n1	CRFR2-BP antag 79.9 (no result: cardiac RTF act, Cardiac RTF inh)
Nc1ccc(/C=C/C(=O)c2cccs2)cc1	CRFBP-R2 agonist 102.5
NC(=O)COC(=O)c1cccc(S(=O)(=O)N2CCCCC2)c1	CRFR2-BP antag 85.6
Cc1ccc(NC(=O)/C(=C/c2ccco2)c2ccccc2)c(C)c1	none
CCCN1CCC(C)(C(=O)Nc2ccccc2Oc2ccccc2)C1 (stereo not given)	none (no result: cardiac RTF act, Cardiac RTF inh, CRFR2-BP antag, CRFBP-R2 agonist)
O=[N+]([O-])c1ccccc1C=NNC(=S)NN=Cc1ccccc1[N+](=O)[O-]	CRFR2-BP antag 56.9
COc1ccc(CNC(=O)Nc2cccs2)cc1OC	CRFR2-BP antag 62.3
O=C(Nc1ccc(S(=O)(=O)N2CCOCC2)cc1)c1ccc(Cl)c([N+](=O)[O-])c1	CRFR2-BP antag 56
COc1cc(CC(=O)OCC(=O)NC2CCCCCC2)cc(OC)c1OC	none
CCCCOc1ccc(/C=C(\C#N)C(=O)NC2CC2)cc1	none (no result: cardiac RTF act, Cardiac RTF inh)
Cc1c(C(c2ccc(N(C)C)cc2)c2c(C)n(C)n(-c3ccccc3)c2=O)c(=O)n(-c2ccccc2)n1C	CRFR2-BP antag 53.6
COC(=O)c1ccc(COC(=O)C(NC(=O)Cc2ccccc2)C(C)C)cc1 (stereo not given)	none
COc1ccc(S(=O)(=O)N(C)CC(=O)NCCc2ccccc2)cc1OC	none
Cc1csc(SCC(=O)NCc2ccc3c(c2)OCO3)n1	none
C[C@@H]1CCN(C2CC2)S(=O)(=O)c2ccc(N3CC[C@H](O)C3)cc2O1	none (no result: cardiac RTF act, Cardiac RTF inh, CRFR2-BP antag, CRFBP-R2 agonist)
O=C(CSc1nc2ccccc2nc1N1CCCCC1)NCc1ccc(Cl)cc1Cl	none (no result: cardiac RTF act, Cardiac RTF inh, CRFR2-BP antag, CRFBP-R2 agonist)
COc1ccc(-c2nc3c(c(=O)c4ccccc4n3C)c(=O)n2Cc2ccccc2)cc1	CRFBP-R2 agonist 52.7
COc1ccc(CCn2c(C)nc3c(c(=O)c4ccccc4n3C)c2=O)cc1	none
CCOC(=O)c1c(-c2ccccc2)csc1NC(=O)/C(C#N)=C/c1ccc(O)c(OC)c1	cardiac RTF act 47.2, CRFBP-R2 agonist 198.1
CCOC(=O)N1CCN(C(=O)CSc2nnc(CNC(=O)c3ccccc3F)o2)CC1	CRFR2-BP antag 56.9
Cc1sc2nc(CN(Cc3cccs3)C(=O)NC3CCCCC3)[nH]c(=O)c2c1C	CRFR2-BP antag 52.2
CCCCCCCCN1C(=O)[C@@H](CC(=O)N2CCCCC2)C[C@@]2(C(=O)OC)C1=C[C@H](C(C)C)O[C@@H]2C1CC1	none (no result: cardiac RTF act, Cardiac RTF inh, CRFR2-BP antag, CRFBP-R2 agonist)
CC(=O)Nc1cc(Cl)c(N=Cc2ccc(O)cc2O)cc1Cl	Tn6 DDE FP 16.8
CCOc1ccc(/C=C2\SC(=S)N(NS(=O)(=O)c3ccccc3)C2=O)cc1OC	none
N#CCCN(Cc1ccccc1)C(CCc1ccccc1)C(=O)NC1CCCCC1 (stereo not given)	none (no result: cardiac RTF act, Cardiac RTF inh, CRFR2-BP antag, CRFBP-R2 agonist)
O=C(Nc1ccc(F)cc1F)C1CCN(c2nnc(-n3cccc3)s2)CC1	none (no result: cardiac RTF act, Cardiac RTF inh, CRFR2-BP antag, CRFBP-R2 agonist)
N#C/C(=C/c1ccc(N2CCCCC2)o1)c1cccc(F)c1	none
Cc1c[nH]c2cccc(-c3ccc(OCc4ccccc4)cc3)c12	none (no result: cardiac RTF act, Cardiac RTF inh, CRFR2-BP antag, CRFBP-R2 agonist)
COc1ccccc1OCC(=O)NCC1CCCN(C(=O)c2ccccc2SC)C1 (stereo not given)	none
CCn1cnc2cc(NCc3ccc(Br)cc3)ccc21	CRFBP-R2 agonist 52 (no result: cardiac RTF act, Cardiac RTF inh)
CCCCc1ncc(CN2CCC(CC3CCCCO3)(C(=O)OCC)CC2)[nH]1 (stereo not given)	none
O=C(N/N=C/c1c(O)ccc2ccccc12)c1cccc(C(F)(F)F)c1	CRFBP-R2 agonist 208
Oc1ccc(C[C@H]2CN([C@@H](Cc3ccccc3)CN3CCCC3CN3C(=S)NC[C@@H]3Cc3ccccc3)C(=S)N2CC2CCCCC2)cc1 (stereo not given in full)	none (no result: cardiac RTF act, Cardiac RTF inh, CRFR2-BP antag, CRFBP-R2 agonist)
COc1ccc(Cn2c(-c3ccco3)nc3c(c(=O)c4ccccc4n3C)c2=O)cc1	CRFR2-BP antag 72.0
CSc1ccc(C(=O)NCC2CCN(C(=O)C(=O)c3cc4ccccc4o3)CC2)cc1	none (no result: cardiac RTF act, Cardiac RTF inh, CRFR2-BP antag, CRFBP-R2 agonist)
O=C(Nc1ccccc1)c1ccccc1NS(=O)(=O)c1ccc(Cl)s1	CRFR2-BP antag 67.7
CC(C)(C)C(=O)/C(=C/c1ccc(Cl)cc1)n1cncn1	CRFR2-BP antag 54.6
Cc1cc(C)cc(N2C(=O)CSC2c2cccs2)c1 (stereo not given)	CRFBP-R2 agonist 51
CC(C)=C1C2CCC1C(C(=O)Nc1sc(C)c(-c3ccc(C(C)C)cc3)c1C(N)=O)C2C(=O)O (stereo not given)	CRFR2-BP antag 108.6, CRFBP-R2 agonist 78.4
COC(=O)[C@]12C[C@H](CC(=O)NCCc3ccccc3OC)C(=O)N(Cc3ccco3)C1=C[C@H](C(C)(C)C)O[C@@H]2C	none (no result: cardiac RTF act, Cardiac RTF inh, CRFR2-BP antag, CRFBP-R2 agonist)
CC(=O)Nc1cccc(OC(=O)c2ccoc2C)c1	CRFBP-R2 agonist 115.0

Assay outcomes (PubChem)
